Screening results: PubChem BioAssay, several laboratories
In the library only some 2.6% were active in any assay of this set; here they are far more common.
SENP1 FRET inh: inhibitors of human SENP1 SUMO protease catalytic domain; recombinant SENP1 catalytic domain, CyPet-SUMO1-YPet FRET cleavage; 360,000 tested, 0.21% active; AID 624204; inhibition, % at 10 µM; Q9P0U3;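 active means inhibition at least 30% at 10 µM, raw YFP signal under a set limit, fluorescence ratio 0.5 to 1.5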;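 further: 0% = enzyme with DMSO and 100% = no enzyme wells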
Target sequence (Q9P0U3 419-644 limits assumed): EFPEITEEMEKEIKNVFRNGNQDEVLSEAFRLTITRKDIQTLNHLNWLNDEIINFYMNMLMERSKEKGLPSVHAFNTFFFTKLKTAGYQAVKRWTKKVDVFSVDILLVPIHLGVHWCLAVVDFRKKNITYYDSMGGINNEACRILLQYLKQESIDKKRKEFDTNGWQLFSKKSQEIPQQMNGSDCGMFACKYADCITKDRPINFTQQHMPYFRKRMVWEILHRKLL
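system = hSENP1 catalytic domain, recombinant | reagent = SFCypet-SUMO1-SFYpet substrate at 25 nM | doses = one dose per compound, 10 µM, 0.5% DMSO | incubation = enzyme reaction for 50 min at room temperature, dark | measured by = FRET, CFP and YFP emission | controls = no-enzyme low, enzyme-DMSO high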
SENP7 inh: inhibitors of human SENP7 protease; inhibition, % at 5 µM; Q9BQF6; AID 434973; 330,000 tested, 1.5% active; recombinant SENP7, Z-RLRGG-aminoluciferin luminescence, 40 min;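 active means inhibition above about 50% at the single test dose, limit read from the data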;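 further: plate controls were DMSO with enzyme for no effect and no enzyme buffer wells for full effect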
SENP6 block: blocks the human protease SENP6 | Q9GZR1 | Recombinant SENP6 catalytic domain, aminoluciferin luminescence | inhibition, % at 10 µM | 330,000 tested, 1.8% active;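 active means inhibition above about 50% at the single tested dose, limit read from the data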;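 further: plate controls were DMSO wells with enzyme for no effect and DMSO wells lacking enzyme for full effect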
SENP8 block-1: SENP8 (human) protease inhibition. Q96LD8. recombinant SENP8, Nedd8 substrate fluorescence. inhibition, % at 20 µM. 360,000 tested, 0.64% active. AID 602440; in the data active means inhibition mostly above about 40%, no sharp cut-off; inactive means mostly below about 27%
Target sequence (Q96LD8 whole entry, looked up): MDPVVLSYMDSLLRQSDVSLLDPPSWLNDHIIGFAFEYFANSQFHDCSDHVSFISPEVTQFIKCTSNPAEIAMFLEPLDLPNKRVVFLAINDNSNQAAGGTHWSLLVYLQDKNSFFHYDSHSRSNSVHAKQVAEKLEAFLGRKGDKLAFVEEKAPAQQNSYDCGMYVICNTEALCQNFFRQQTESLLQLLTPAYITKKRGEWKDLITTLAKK
Platelet DG rel: platelet dense granule release activity; inhibition, %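 (compounds screened at 7.5 µM in platelet-rich plasma)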; 300,000 tested, 0.22% active; human platelet-rich plasma, SFLLRN dense granule ATP release, luminescence; AID 1663;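 active means mean replicate score, as percent of positive control, at or above 50; inconclusive means mean below 50 but at least one replicate at or above 50; inactive means mean and every replicate below 50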
SENP8 block-2: blocks the human protease SENP8; 330,000 tested, 1.2% active; inhibition, % at 10 µM; Q96LD8; AID 2540; purified SENP8, Z-RLRGG-aminoluciferin cleavage, luminescence; in the data active means inhibition above about 50%
SENP8 conf-1: human SENP8 inhibition, confirmed; shares compounds with SENP7 inh; Recombinant SENP8, Z-RLRGG-aminoluciferin luminescence, 60 min; inhibition, % at 12.5 µM; 6,200 tested, 40% active; AID 488912;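 active means mean inhibition across replicates above about 50%, limit read from the data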
SENP6 confirm: human SENP6 inhibition, confirmed; shares compounds with SENP7 inh; recombinant SENP6, Z-RLRGG-aminoluciferin luminescence; inhibition, % at 12.5 µM; 6,200 tested, 58% active; AID 488915
SENP7 confirm: human SENP7 inhibition, confirmed; shares compounds with SENP7 inh; recombinant SENP7, Z-RLRGG-aminoluciferin luminescence, 40 min; inhibition, % at 12.5 µM; 6,200 tested, 69% active; AID 488917
Casp3 select: selectivity test for SENP inhibitors: human caspase-3 inhibition; inhibition, % at 12.5 µM; shares compounds with SENP7 inh; 6,200 tested, 60% active; purified caspase-3, Z-DEVD-aminoluciferin luminescence, 60 min;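 active means mean inhibition above about 50%, limit read from the data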;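 further: plate controls were enzyme with DMSO for no effect and wells without caspase-3 for full effect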
Target sequence (P42574 28-227 limits assumed): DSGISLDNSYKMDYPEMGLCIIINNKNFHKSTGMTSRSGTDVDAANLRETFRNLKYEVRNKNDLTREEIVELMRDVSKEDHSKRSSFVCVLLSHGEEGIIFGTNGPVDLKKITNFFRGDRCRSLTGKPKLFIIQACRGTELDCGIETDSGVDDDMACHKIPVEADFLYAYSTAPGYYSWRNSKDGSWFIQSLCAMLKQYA
Luc interf: counter-screen for SENP inhibitors: luminescence interference; shares compounds with SENP7 inh; Pre-incubated SENP8/Z-RLRGG-aminoluciferin, luciferase luminescence interference; inhibition, % at 12.5 µM; 6,200 tested, 39% active;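 active means mean inhibition above about 50% when retested at one dose, limit read from the data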;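 further: plate controls were DMSO wells with completed reaction for no effect and substrate without enzyme for full effect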
SENP8 conf-2: confirmation of human SENP8 protease inhibitors. AID 624319. 1,400 tested, 15% active. purified SENP8, Nedd8-AMC/pro-Nedd8 cleavage fluorescence, 30 min. shares compounds with SENP8 block-1. inhibition, % at 25 µM; in the data active means inhibition mostly above about 39%, no sharp cut-off; inactive means mostly below about 34%
SENP1 inh conf: confirmation of human SENP1 SUMO protease inhibitors. shares compounds with SENP1 FRET inh. recombinant SENP1, CyPet-SUMO1-YPet FRET cleavage. inhibition, % at 10 µM. 520 tested, 34% active; in the data active means inhibition mostly above about 35%, no sharp cut-off; inactive means mostly below about 32%;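 further: 0% = enzyme with DMSO and 100% = no enzyme control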
SENP1 kinetic: confirmation of human SENP1 SUMO protease inhibitors, kinetic. 520 tested, 26% active. recombinant SENP1, CyPet-SUMO1-YPet FRET kinetic cleavage. shares compounds with SENP1 FRET inh. inhibition, % at 10 µM. AID 651690; in the data active means inhibition mostly above about 32%, no sharp cut-off; inactive means mostly below about 29%;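 further: 0% = DMSO with enzyme and 100% = no enzyme substrate only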
* = called active by the depositor; u = inconclusive; x = no result shown.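 How the source made its calls, unless noted: active means mean inhibition above about 50% in the one-dose retest (limit read from the data); inactive means the rest.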

SMILES	SENP1 FRET inh	SENP7 inh	SENP6 block	SENP8 block-1	Platelet DG rel	SENP8 block-2	SENP8 conf-2	others
CC(C)OC(=O)Nc1ccc(-c2ccc(NC(=O)OC(C)C)cc2Cl)c(Cl)c1	2	8	-11	20	-2	4	x
CCN1C(=O)c2cccc3c(NC(=O)C4CCCCC4)ccc1c23	40*	72*	-6	11	8	0	x	SENP8 conf-1=-8;SENP6 confirm=-2;SENP7 confirm=-5;Casp3 select=-5;Luc interf=-6;SENP1 inh conf=20;SENP1 kinetic=30*
Cc1c(S(=O)(=O)N2CCN(c3cccc(Cl)c3)CC2)c(=O)n(C)c(=O)n1C	1	-3	-17	0	2	-5	x
CSc1nnc(-c2ccccc2N=Cc2c(C)[nH]n(-c3ccc4ccccc4c3)c2=O)c(=O)[nH]1	4	16	78*	41*	19	53*	15	SENP8 conf-1=47;SENP6 confirm=63*;SENP7 confirm=34;Casp3 select=67*;Luc interf=68*
CC(=O)Oc1ccc(C(=O)Cc2ccc3ccccc3n2)c(O)c1C	49*	74*	-7	33	9	1	x	SENP8 conf-1=-24;SENP6 confirm=-14;SENP7 confirm=-4;Casp3 select=-1;Luc interf=-4;SENP1 inh conf=25;SENP1 kinetic=19
CCOc1ccc(NC(=S)Nc2cc(OC)c(Cl)cc2OC)cc1	-1	9	11	44*	7	1	7
O=C(Nc1ccon1)c1ccc(Cl)s1	0	0	-2	9	1	0	x
O=[N+]([O-])c1cc([N+](=O)[O-])c(Oc2cc(F)ccc2F)cc1NN1CCCCC1	4	-3	0	55*	-5	-5	22
CC(=O)Oc1ccc(/C=C/c2nc3ccccc3c(=O)o2)cc1	52*	99*	96*	-134	83*	95*	x	SENP8 conf-1=74*;SENP6 confirm=79*;SENP7 confirm=55*;Casp3 select=68*;Luc interf=50;SENP1 inh conf=-33;SENP1 kinetic=-22
COc1ccc(NC(=S)Nc2ccc3nsnc3c2)cc1	-28	89*	96*	52*	19	95*	71*	SENP8 conf-1=3;SENP6 confirm=90*;SENP7 confirm=84*;Casp3 select=22;Luc interf=32
CCOc1ccc(N/C=C\C(=O)c2ccc3c(c2)OCO3)cc1	-22	-6	3	-175	-1	-6	x
CCOc1cccc(/C=C2\NC(=S)N(c3ccccc3)C2=O)c1O	48*	87*	92*	10	-2	91*	x	SENP8 conf-1=83*;SENP6 confirm=98*;SENP7 confirm=102*;Casp3 select=94*;Luc interf=69*;SENP1 inh conf=45*;SENP1 kinetic=18
Cc1nnc(NC(=O)c2ccc3ccccc3n2)s1	0	1	-27	0	-6	-6	x
Nc1ccc(N2CCOCC2)c2nonc12	2	30	60*	69*	0	4	78*	SENP8 conf-1=13;SENP6 confirm=28;SENP7 confirm=5;Casp3 select=-3;Luc interf=-2
COC(=O)c1cc(/C=C/c2ccccc2)[nH]n1	2	47	52*	-4	5	37	x	SENP8 conf-1=49;SENP6 confirm=46;SENP7 confirm=82*;Casp3 select=64*;Luc interf=16
O=C1Cc2ccccc2C(=O)N1CCc1ccccc1	1	87*	97*	98*	-4	95*	88*	SENP8 conf-1=86*;SENP6 confirm=96*;SENP7 confirm=86*;Casp3 select=96*;Luc interf=12
COC(=O)c1ccc(NC(=O)C(=O)c2cccn2C)cc1	2	95*	95*	30*	73*	93*	16	SENP8 conf-1=94*;SENP6 confirm=97*;SENP7 confirm=102*;Casp3 select=97*;Luc interf=80*
CC1=NN(c2ccc(Cl)cc2)C(=O)C1C(c1ccccc1O)c1c(C)[nH]n(-c2ccc(Cl)cc2)c1=O (stereo not given)	0	92*	86*	95*	29	34	38	SENP8 conf-1=-9;SENP6 confirm=22;SENP7 confirm=-2;Casp3 select=3;Luc interf=4
COc1cc(/C=C2/SC(=S)N(C)C2=O)ccc1OC(=O)c1ccco1	34*	66*	5	34	2	28	x	SENP8 conf-1=8;SENP6 confirm=7;SENP7 confirm=3;Casp3 select=16;Luc interf=28;SENP1 inh conf=32;SENP1 kinetic=27
Cc1cccc(C(=O)NNc2ncnc3c2cnn3C)c1	1	-5	-4	8	10	-4	x
CC(O)[C@H]1CNCCN1CCc1cccc(F)c1 (stereo not given in full)	-2	-4	6	14	4	2	x
CCOC(=O)c1nnn(-c2ccc(OC)cc2)c1N	2	7	-7	25	x	3	x
NC(=O)c1c(NC(=O)c2ccncc2)sc2c1CCCC2	0	-6	-8	1	-5	-8	x
COc1ccc(C(=O)Nc2cccc(C)n2)cc1S(=O)(=O)N1CCCc2ccccc21	-2	x	x	15	x	x	x
CC(=O)N(\C=C/C=C/C=C1\Sc2ccccc2C1=O)c1ccccc1	16	12	21	-16	3	1	x
SMILES	SENP1 FRET inh	SENP7 inh	SENP6 block	SENP8 block-1	Platelet DG rel	SENP8 block-2	SENP8 conf-2	others
CN(C(=O)COC(=O)Cn1c(C(F)(F)F)nc2ccccc21)c1c(N)n(Cc2ccccc2)c(=O)[nH]c1=O	-1	-6	0	6	-12	-7	x
CCC(=O)Nc1cccc(-c2nc3ccc(C)cc3o2)c1	-1	23	33	-71	2	23	x
Nc1ccccc1C#Cc1ccc([N+](=O)[O-])cc1	33*	47	62*	31	-6	42	x	SENP8 conf-1=46;SENP6 confirm=46;SENP7 confirm=81*;Casp3 select=39;Luc interf=22;SENP1 inh conf=18;SENP1 kinetic=17
CCOC(=O)C1=C(C)OC2(O)c3ccccc3C(=O)C12O (stereo not given)	4	46	69*	96*	23	64*	99*	SENP8 conf-1=25;SENP6 confirm=88*;SENP7 confirm=82*;Casp3 select=-4;Luc interf=-1
O=C(NNc1cc(N2CCOCC2)nc(N2CCOCC2)n1)c1ccc([N+](=O)[O-])cc1	-25	52*	83*	70*	4	47	44*	SENP8 conf-1=19;SENP6 confirm=56*;SENP7 confirm=35;Casp3 select=4;Luc interf=-1
O=[N+]([O-])c1nn(-c2ccc3c(c2)OCCO3)n(O)c1=NCc1ccc(F)cc1Cl	62*	65*	50*	52*	11	11	21	SENP8 conf-1=5;SENP6 confirm=20;SENP7 confirm=28;Casp3 select=10;Luc interf=6;SENP1 inh conf=2;SENP1 kinetic=9
CC(/C=C/C(=O)c1ccc(C)cc1)=C\c1ccccc1	-1	3	-1	46*	4	-17	17
CCOC(=O)C1C(C(=O)OCC)C2C(=O)C3C(C(=O)OCC)C(C(=O)OCC)C3C(=O)C12 (stereo not given)	1	x	x	12	x	x	x
